From ChEMBL document CHEMBL2177098, “Synthesis and evaluation of novel ¹⁸F labeled 2-pyridinylbenzoxazole and 2-pyridinylbenzothiazole derivatives as ligands for positron emission tomography (PET) imaging of β-amyloid plaques” (J Med Chem, 2012)

Columns and labels:
[1] = n-Octanol-PBS buffer partition coefficient, log D of the compound at 1.5 MBq after 3 mins at pH 7.4; format: physicochemical
Outline: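 The tracer was partitioned between n-octanol and PBS by vortexing for 3 min at room temperature, then centrifuged for 5 min at 3000 rpm. Samples of the octanol (50 μL) and aqueous (500 μL) layers were counted. log D is the log of the octanol/PBS counts-per-gram ratio. The octanol layer was repartitioned until values were consistent. Measured in triplicate and repeated three times.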

[2] = system: Blood; assay: Drug uptake in ICR mouse blood at 370 kBq/100 ul, iv at 10 mins by gamma-counting analysis; format: ADME, organism-based; details: in vivo
Outline: (§1)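 Male ICR mice (5 weeks, about 20 g) got 18F tracer in saline (370 KBq per 100 μL) via tail vein; n = 5 per time point, killed at 2, 10, 30, 60 min. Organs weighed and γ-counted; percent dose per gram wet tissue from comparison with diluted injectate aliquots.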

[3] = system: Brain; assay: Ratio of drug uptake in brain at 2 mins to drug uptake in brain at 60 mins in ICR mouse at 370 KBq/100 ul, iv; format: ADME, organism-based; details: in vivo
Outline: (§2)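 Normal male ICR mice (5 weeks, about 20 g) received the ¹⁸F tracer in saline (370 KBq per 100 μL) by tail-vein injection. Groups of n = 5 were killed at 2, 10, 30 and 60 min. Organs were removed, weighed and γ-counted against diluted aliquots of the injectate, giving % dose per gram. Stomach and intestine were expressed per organ. The brain ratio is 2 min/60 min uptake. Values are mean ± SD.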

[4] = system: Stomach; assay: Drug uptake in ICR mouse stomach assessed per organ at 370 kBq/100 ul, iv at 30 mins by gamma-counting analysis; format: ADME, organism-based; details: in vivo, 0.5 h
Outline: (§3)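 Male ICR mice (5 weeks, about 20 g) got 18F tracer in saline (370 KBq per 100 μL) via tail vein; n = 5 per time point, killed at 2, 10, 30, 60 min. Organs removed and γ-counted against diluted injectate; expressed as % injected dose per organ.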

[5] = system: Brain; assay: Drug uptake in ICR mouse brain at 370 kBq/100 ul, iv at 10 mins by gamma-counting analysis; format: ADME, organism-based; details: in vivo; outline: as §1
[6] = system: Bone; assay: Drug uptake in ICR mouse bone at 370 kBq/100 ul, iv at 60 mins by gamma-counting analysis; format: ADME, organism-based, Bone element; details: in vivo, 1 h; outline: as §1
[7] = system: Kidney; assay: Drug uptake in ICR mouse kidney at 370 kBq/100 ul, iv at 60 mins by gamma-counting analysis; format: ADME, organism-based; details: in vivo, 1 h; outline: as §1
[8] = system: Blood; assay: Drug uptake in ICR mouse blood at 370 kBq/100 ul, iv at 60 mins by gamma-counting analysis; format: ADME, organism-based; details: in vivo, 1 h; outline: as §1
[9] = system: Brain; assay: Drug uptake in ICR mouse brain at 370 kBq/100 ul, iv at 2 mins by gamma-counting analysis; format: ADME, organism-based; details: in vivo; outline: as §1
[10] = system: Brain; assay: Drug uptake in ICR mouse brain at 370 kBq/100 ul, iv at 30 mins by gamma-counting analysis; format: ADME, organism-based; details: in vivo, 0.5 h; outline: as §1
[11] = system: Blood; assay: Drug uptake in ICR mouse blood at 370 kBq/100 ul, iv at 30 mins by gamma-counting analysis; format: ADME, organism-based; details: in vivo, 0.5 h; outline: as §1
[12] = system: Kidney; assay: Drug uptake in ICR mouse kidney at 370 kBq/100 ul, iv at 10 mins by gamma-counting analysis; format: ADME, organism-based; details: in vivo; outline: as §1
[13] = system: Heart; assay: Drug uptake in ICR mouse heart at 370 kBq/100 ul, iv at 60 mins by gamma-counting analysis; format: ADME, organism-based; details: in vivo, 1 h; outline: as §1
[14] = system: Liver; assay: Drug uptake in ICR mouse liver at 370 kBq/100 ul, iv at 30 mins by gamma-counting analysis; format: ADME, organism-based; details: in vivo, 0.5 h; outline: as §1
[15] = system: Lung; assay: Drug uptake in ICR mouse lung at 370 kBq/100 ul, iv at 60 mins by gamma-counting analysis; format: ADME, organism-based; details: in vivo, 1 h; outline: as §1
[16] = system: Bone; assay: Drug uptake in ICR mouse bone at 370 kBq/100 ul, iv at 10 mins by gamma-counting analysis; format: ADME, organism-based, Bone element; details: in vivo; outline: as §1
[17] = system: Stomach; assay: Drug uptake in ICR mouse stomach assessed per organ at 370 kBq/100 ul, iv at 10 mins by gamma-counting analysis; format: ADME, organism-based; details: in vivo; outline: as §3
[18] = system: Intestine; assay: Drug uptake in ICR mouse intestine assessed per organ at 370 kBq/100 ul, iv at 30 mins by gamma-counting analysis; format: ADME, organism-based; details: in vivo, 0.5 h; outline: as §3
[19] = system: Intestine; assay: Drug uptake in ICR mouse intestine assessed per organ at 370 kBq/100 ul, iv at 10 mins by gamma-counting analysis; format: ADME, organism-based; details: in vivo; outline: as §3
[20] = system: Spleen; assay: Drug uptake in ICR mouse spleen at 370 kBq/100 ul, iv at 60 mins by gamma-counting analysis; format: ADME, organism-based; details: in vivo, 1 h; outline: as §1
[21] = system: Liver; assay: Drug uptake in ICR mouse liver at 370 kBq/100 ul, iv at 10 mins by gamma-counting analysis; format: ADME, organism-based; details: in vivo; outline: as §1
[22] = system: Spleen; assay: Drug uptake in ICR mouse spleen at 370 kBq/100 ul, iv at 10 mins by gamma-counting analysis; format: ADME, organism-based; details: in vivo; outline: as §1
[23] = system: Brain; assay: Drug uptake in wild type C57BL6 mouse brain at 370 KBq/100 ul after 1 hr by autoradiographic analysis; format: ADME, tissue-based; details: in vitro
Outline: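 Paraffin brain sections from 12-month-old male control C57BL6 mice were deparaffinized through xylene and graded ethanol, then held in PBS (0.2 M, pH 7.4) for 30 min. They were incubated with the ¹⁸F tracer (370 KBq per 100 μL) for 1 h at room temperature. Sections were washed in 40% EtOH, rinsed with water for 1 min, dried, and exposed to a phosphor plate for 2 h. The same sections were then stained with thioflavin S.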

[24] = system: Kidney; assay: Drug uptake in ICR mouse kidney at 370 kBq/100 ul, iv at 30 mins by gamma-counting analysis; format: ADME, organism-based; details: in vivo, 0.5 h; outline: as §1
[25] = system: Intestine; assay: Drug uptake in ICR mouse intestine assessed per organ at 370 kBq/100 ul, iv at 60 mins by gamma-counting analysis; format: ADME, organism-based; details: in vivo, 1 h; outline: as §3
[26] = system: Spleen; assay: Drug uptake in ICR mouse spleen at 370 kBq/100 ul, iv at 2 mins by gamma-counting analysis; format: ADME, organism-based; details: in vivo; outline: as §1
[27] = system: Lung; assay: Drug uptake in ICR mouse lung at 370 kBq/100 ul, iv at 10 mins by gamma-counting analysis; format: ADME, organism-based; details: in vivo; outline: as §1
[28] = system: Bone; assay: Drug uptake in ICR mouse bone at 370 kBq/100 ul, iv at 2 mins by gamma-counting analysis; format: ADME, organism-based, Bone element; details: in vivo; outline: as §1
[29] = system: Heart; assay: Drug uptake in ICR mouse heart at 370 kBq/100 ul, iv at 2 mins by gamma-counting analysis; format: ADME, organism-based; details: in vivo; outline: as §1
[30] = system: Liver; assay: Drug uptake in ICR mouse liver at 370 kBq/100 ul, iv at 60 mins by gamma-counting analysis; format: ADME, organism-based; details: in vivo, 1 h; outline: as §1
[31] = system: Kidney; assay: Drug uptake in ICR mouse kidney at 370 kBq/100 ul, iv at 2 mins by gamma-counting analysis; format: ADME, organism-based; details: in vivo; outline: as §1
[32] = system: Blood; assay: Drug uptake in ICR mouse blood at 370 kBq/100 ul, iv at 2 mins by gamma-counting analysis; format: ADME, organism-based; details: in vivo; outline: as §1
[33] = system: Heart; assay: Drug uptake in ICR mouse heart at 370 kBq/100 ul, iv at 10 mins by gamma-counting analysis; format: ADME, organism-based; details: in vivo; outline: as §1
[34] = system: Brain; assay: Drug uptake in ICR mouse brain at 370 kBq/100 ul, iv at 60 mins by gamma-counting analysis; format: ADME, organism-based; details: in vivo, 1 h; outline: as §1
[35] = system: Lung; assay: Drug uptake in ICR mouse lung at 370 kBq/100 ul, iv at 30 mins by gamma-counting analysis; format: ADME, organism-based; details: in vivo, 0.5 h; outline: as §1
[36] = Displacement of [125I]-IMPY from amyloid beta (1 to 42) fibrils after 2 hrs by gamma-counting analysis
Outline: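 Competition binding with aggregated Aβ1-42 fibrils and [125I]IMPY (60000−100000 cpm/100 μL) in 0.05% BSA (1 mL total); inhibitors 10⁻⁴−10^−8.5 M in ethanol. Incubated 37 °C for 2 h, then GF/B vacuum filtration with PBS (0.02 M, pH 7.4) washes and γ counting. Three repeats; IC50 converted to Ki by Cheng−Prusoff.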

[37] = system: Heart; assay: Drug uptake in ICR mouse heart at 370 kBq/100 ul, iv at 30 mins by gamma-counting analysis; format: ADME, organism-based; details: in vivo, 0.5 h; outline: as §1
[38] = system: Intestine; assay: Drug uptake in ICR mouse intestine assessed per organ at 370 kBq/100 ul, iv at 2 mins by gamma-counting analysis; format: ADME, organism-based; details: in vivo; outline: as §3
[39] = system: Spleen; assay: Drug uptake in ICR mouse spleen at 370 kBq/100 ul, iv at 30 mins by gamma-counting analysis; format: ADME, organism-based; details: in vivo, 0.5 h; outline: as §1
[40] = system: Stomach; assay: Drug uptake in ICR mouse stomach assessed per organ at 370 kBq/100 ul, iv at 60 mins by gamma-counting analysis; format: ADME, organism-based; details: in vivo, 1 h; outline: as §2
[41] = system: Lung; assay: Drug uptake in ICR mouse lung at 370 kBq/100 ul, iv at 2 mins by gamma-counting analysis; format: ADME, organism-based; details: in vivo; outline: as §1
[42] = system: Liver; assay: Drug uptake in ICR mouse liver at 370 kBq/100 ul, iv at 2 mins by gamma-counting analysis; format: ADME, organism-based; details: in vivo; outline: as §1
[43] = system: Stomach; assay: Drug uptake in ICR mouse stomach assessed per organ at 370 kBq/100 ul, iv at 2 mins by gamma-counting analysis; format: ADME, organism-based; details: in vivo; outline: as §3
[44] = system: Bone; assay: Drug uptake in ICR mouse bone at 370 kBq/100 ul, iv at 30 mins by gamma-counting analysis; format: ADME, organism-based, Bone element; details: in vivo, 0.5 h; outline: as §1

logD at 0.05 h [1]: 3.53
Drug uptake [2]: 2.05 % ID/g
Ratio [3]: 4.95
Drug uptake [4]: 2.54 %ID
Drug uptake [5]: 3.41 % ID/g
Drug uptake [6]: 1.88 % ID/g
Drug uptake [7]: 1.82 % ID/g
Drug uptake [8]: 2.06 % ID/g
Drug uptake [9]: 7.27 % ID/g
Drug uptake [10]: 1.76 % ID/g
Drug uptake [11]: 1.89 % ID/g
Drug uptake [12]: 3.82 % ID/g
Drug uptake [13]: 1.93 % ID/g
Drug uptake [14]: 4.39 % ID/g
Drug uptake [15]: 1.79 % ID/g
Drug uptake [16]: 1.27 % ID/g
Drug uptake [17]: 2.55 %ID
Drug uptake [18]: 38.88 %ID
Drug uptake [19]: 21.45 %ID
Drug uptake [20]: 1.32 % ID/g
Drug uptake [21]: 10.72 % ID/g
Drug uptake [22]: 2.02 % ID/g
Drug uptake [23]: Not Active
Drug uptake [24]: 2.44 % ID/g
Drug uptake [25]: 37.02 %ID
Drug uptake [26]: 3.22 % ID/g
Drug uptake [27]: 2.58 % ID/g
Drug uptake [28]: 2.08 % ID/g
Drug uptake [29]: 5.95 % ID/g
Drug uptake [30]: 3.19 % ID/g
Drug uptake [31]: 8.48 % ID/g
Drug uptake [32]: 3.57 % ID/g
Drug uptake [33]: 2.44 % ID/g
Drug uptake [34]: 1.47 % ID/g
Drug uptake [35]: 1.85 % ID/g
Ki [36]: 2.7 nM
Drug uptake [37]: 1.83 % ID/g
Drug uptake [38]: 8.41 %ID
Drug uptake [39]: 1.6 % ID/g
Drug uptake [40]: 2.79 %ID
Drug uptake [41]: 5.53 % ID/g
Drug uptake [42]: 15.7 % ID/g
Drug uptake [43]: 2.44 %ID
Drug uptake [44]: 1.56 % ID/g
SMILES: CN(C)c1ccc(-c2nc3cc(OCC[18F])ccc3o2)cn1
